ChEMBL document CHEMBL1136910, “Acetoxybenzhydrols as highly active and stable analogues of 1'S-1'-acetoxychavicol, a potent antiallergic principal from Alpinia galanga” (Bioorg Med Chem Lett, 2009)
Counter-ions that a name gives are not always drawn.

Columns and labels:
Format in all cases: functional, cell-based
RBL-2H3 [1] = test: Antiallergic activity against antigen-IgE-mediated degranulation in rat RBL2H3 cells assessed as inhibition of DNP-BSA-induced beta-hexosaminidase release preincubated for 10 mins before DNP-BSA challenge measured after 10 mins
Procedure, shortened: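 Test sample was added to each RBL-2H3 well 10 min before DNP-BSA challenge. β-Hexosaminidase released into the medium was determined 10 min after challenge.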

RBL-2H3 [2] = test: Antiallergic activity against antigen-IgE-mediated degranulation in rat RBL2H3 cells assessed as inhibition of DNP-BSA-induced IL4 release preincubated for 10 mins before DNP-BSA challenge measured after 4 hrs
Procedure, shortened: (§1)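 Test sample was added to each RBL-2H3 well 10 min before DNP-BSA challenge. TNF-α and IL-4 released into the medium were measured 4 h after challenge.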

RBL-2H3 [3] = test: Antiallergic activity against antigen-IgE-mediated degranulation in rat RBL2H3 cells assessed as inhibition of DNP-BSA-induced TNFalpha release preincubated for 10 mins before DNP-BSA challenge measured after 4 hrs; procedure, shortened: as §1

SMILES	IC50 (RBL-2H3 [1]) [µM]	IC50 (RBL-2H3 [2]) [µM]	IC50 (RBL-2H3 [3]) [µM]
CCC(=O)Oc1ccc(C(OC(=O)CC)c2ccccc2)cc1 (stereo unspecified)	38		
COC(=O)OC(c1ccccc1)c1ccc(OC(C)=O)cc1 (stereo unspecified)	6.5	12	11
O=COc1ccc(C(OC=O)c2ccccc2)cc1 (stereo unspecified)	> 100		
C=CC(=O)Oc1ccc(C(OC(=O)C=C)c2ccccc2)cc1 (stereo unspecified)	28		
COC(=O)Oc1ccc(C(OC(=O)OC)c2ccccc2)cc1 (stereo unspecified)	18		
CC(C)C(=O)Oc1ccc(C(OC(=O)C(C)C)c2ccccc2)cc1 (stereo unspecified)	> 100		
CC(=O)Oc1ccc(C(OC(=O)c2ccccc2)c2ccccc2)cc1 (stereo unspecified)	17	23	28
CC(=O)Oc1ccc(C(OC(=O)C(C)(C)C)c2ccccc2)cc1 (stereo unspecified)	36		
CC(=O)Oc1ccc(C(OC(C)=O)c2ccccc2)cc1 (stereo unspecified)	14		
CC(=O)Oc1ccc(C(O)c2ccccc2)cc1 (stereo unspecified)	> 100		
CC(=O)Oc1ccc(C(OC(=O)C(C)C)c2ccccc2)cc1 (stereo unspecified)	27		
CN1CCC(=C2c3ccccc3CC(=O)c3sccc32)CC1 [KETOTIFEN FUMARATE]	158		
